In ChEMBL document CHEMBL1123529, “Analogues of substance P. Peptides containing D-amino acid residues in various positions of substance P and displaying agonist or receptor selective antagonist effects” (1986):

Experiments:
[1] = molecular target: Metabotropic glutamate receptor 3 (Rattus norvegicus) (UniProt P31422); test: Antagonistic activity against Glutamate receptor in rat spinal cord at concentration of 50 uM.; format: functional, tissue-based
How it was run: (§1)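 Neonatal hemisectioned spinal cord from Wistar rats (Alderley Park strain, 2-7 days old), anaesthetised with intraperitoneal urethane (25% w/v, […]) and then decapitated. Cord superfused with oxygenated medium at 1 mL/min. Agonist (SP, SP(6-11), glutamate or carbachol) applied as 2-mL doses in the superfusate. Antagonist superfused for at least 15 min before agonists were retested. Read-out: % change in ventral root–cord DC potential response amplitude.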

[2] = molecular target: Substance-P receptor (Rattus norvegicus) (UniProt P14600); test: Antagonistic activity against Substance P(6-11) receptor in rat spinal cord at concentration of 50 uM.
[3] = molecular target: Substance-P receptor (Cavia porcellus) (UniProt P30547); test: Antagonistic activity against Substance P(6-11) receptor in guinea pig ileum at concentration of 50 uM.; format: functional, tissue-based
How it was run: (§2)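 Distal ileum from Dunkin-Hartley guinea pigs (300-350 g, both sexes) in a Krebs organ bath at 37 °C, gassed with 95% O2/5% CO2. Agonist (SP or SP(6-11)) dose-response curves run on a 3-min cycle with 1-min contact, with and without antagonist. Dose ratio = agonist EC50 with antagonist / EC50 alone. At least two preparations per compound; ratios below 2 taken as insignificant.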

[4] = molecular target: Substance-P receptor (Cavia porcellus) (UniProt P30547); test: Evaluated in vitro for percent agonist activity in guinea pig ileum (substance P receptor); format: functional, tissue-based
[5] = molecular target: Substance-P receptor (Rattus norvegicus) (UniProt P14600); test: Antagonistic activity against Substance P receptor in rat spinal cord at concentration of 50 uM.
[6] = molecular target: Substance-P receptor (Cavia porcellus) (UniProt P30547); test: Antagonistic activity against Substance P receptor in guinea pig ileum at concentration of 50 uM.; format: functional, tissue-based; how it was run: as §2
[7] = molecular target: Metabotropic glutamate receptor 3 (Rattus norvegicus) (UniProt P31422); test: Antagonistic activity against Glutamate receptor in rat spinal cord at concentration of 10 uM.; format: functional, tissue-based
How it was run: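 Cord superfused with oxygenated medium at 1 mL/min. Agonist (SP, SP(6-11), glutamate or carbachol) applied as 2-mL doses in the superfusate. Antagonist superfused for at least 15 min before agonists were retested. Read-out: % change in ventral root–cord DC potential response amplitude.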

[8] = molecular target: Substance-P receptor (Rattus norvegicus) (UniProt P14600); test: Antagonistic activity against Substance P(6-11) receptor in rat spinal cord at concentration of 10 uM.
[9] = molecular target: Substance-P receptor (Rattus norvegicus) (UniProt P14600); test: Antagonistic activity against Substance P(6-11) receptor in rat spinal cord at concentration of 25 uM.
[10] = molecular target: Substance-P receptor (Cavia porcellus) (UniProt P30547); test: Antagonistic activity against Substance P(6-11) receptor in guinea pig ileum at concentration of 6.4 uM.; format: functional, tissue-based; how it was run: as §2
[11] = molecular target: Substance-P receptor (Rattus norvegicus) (UniProt P14600); test: Antagonistic activity against Substance P receptor in rat spinal cord at concentration of 25 uM.
[12] = molecular target: Substance-P receptor (Cavia porcellus) (UniProt P30547); test: Antagonistic activity against Substance P receptor in guinea pig ileum at concentration of 47 uM.; format: functional, tissue-based; how it was run: as §2
[13] = molecular target: Metabotropic glutamate receptor 3 (Rattus norvegicus) (UniProt P31422); test: Antagonistic activity against Glutamate receptor in rat spinal cord at concentration of 25 uM.; format: functional, tissue-based; how it was run: as §1
[14] = molecular target: Substance-P receptor (Cavia porcellus) (UniProt P30547); test: Antagonistic activity against Substance P receptor in guinea pig ileum at concentration of 6.4 uM.; format: functional, tissue-based; how it was run: as §2
[15] = molecular target: Substance-P receptor (Cavia porcellus) (UniProt P30547); test: Antagonistic activity against Substance P(6-11) receptor in guinea pig ileum at concentration of 47 uM.; format: functional, tissue-based; how it was run: as §2
[16] = molecular target: Substance-P receptor (Cavia porcellus) (UniProt P30547); test: Antagonistic activity against Substance P(6-11) receptor in guinea pig ileum at concentration of 5 uM.; format: functional, tissue-based; how it was run: as §2
[17] = molecular target: Substance-P receptor (Rattus norvegicus) (UniProt P14600); test: Antagonistic activity against Substance P receptor in rat spinal cord at concentration of 5 uM.
[18] = molecular target: Substance-P receptor (Rattus norvegicus) (UniProt P14600); test: Antagonistic activity against Substance P(6-11) receptor in rat spinal cord at concentration of 5 uM.
[19] = molecular target: Substance-P receptor (Cavia porcellus) (UniProt P30547); test: Antagonistic activity against Substance P receptor in guinea pig ileum at concentration of 5 uM.; format: functional, tissue-based; how it was run: as §2
[20] = molecular target: Substance-P receptor (Cavia porcellus) (UniProt P30547); test: Antagonistic activity against Substance P(6-11) receptor in guinea pig ileum at concentration of 14 uM.; format: functional, tissue-based; how it was run: as §2
[21] = molecular target: Substance-P receptor (Cavia porcellus) (UniProt P30547); test: Antagonistic activity against Substance P receptor in guinea pig ileum at concentration of 14 uM.; format: functional, tissue-based; how it was run: as §2

Substance-P receptor (Rattus norvegicus), sequence (P14600 whole entry, looked up): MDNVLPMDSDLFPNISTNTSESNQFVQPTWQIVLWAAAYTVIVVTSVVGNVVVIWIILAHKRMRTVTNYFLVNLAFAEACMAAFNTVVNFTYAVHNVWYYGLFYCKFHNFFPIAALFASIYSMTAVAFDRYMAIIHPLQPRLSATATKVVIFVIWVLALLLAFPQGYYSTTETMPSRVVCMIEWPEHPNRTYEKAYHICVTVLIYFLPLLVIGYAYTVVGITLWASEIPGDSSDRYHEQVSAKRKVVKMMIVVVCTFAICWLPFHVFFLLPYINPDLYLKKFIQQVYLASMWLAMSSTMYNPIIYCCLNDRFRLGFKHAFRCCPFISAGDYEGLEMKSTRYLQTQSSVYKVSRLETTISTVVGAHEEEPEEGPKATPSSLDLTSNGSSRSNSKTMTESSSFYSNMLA
Metabotropic glutamate receptor 3 (Rattus norvegicus), sequence (P31422 23-879 limits assumed): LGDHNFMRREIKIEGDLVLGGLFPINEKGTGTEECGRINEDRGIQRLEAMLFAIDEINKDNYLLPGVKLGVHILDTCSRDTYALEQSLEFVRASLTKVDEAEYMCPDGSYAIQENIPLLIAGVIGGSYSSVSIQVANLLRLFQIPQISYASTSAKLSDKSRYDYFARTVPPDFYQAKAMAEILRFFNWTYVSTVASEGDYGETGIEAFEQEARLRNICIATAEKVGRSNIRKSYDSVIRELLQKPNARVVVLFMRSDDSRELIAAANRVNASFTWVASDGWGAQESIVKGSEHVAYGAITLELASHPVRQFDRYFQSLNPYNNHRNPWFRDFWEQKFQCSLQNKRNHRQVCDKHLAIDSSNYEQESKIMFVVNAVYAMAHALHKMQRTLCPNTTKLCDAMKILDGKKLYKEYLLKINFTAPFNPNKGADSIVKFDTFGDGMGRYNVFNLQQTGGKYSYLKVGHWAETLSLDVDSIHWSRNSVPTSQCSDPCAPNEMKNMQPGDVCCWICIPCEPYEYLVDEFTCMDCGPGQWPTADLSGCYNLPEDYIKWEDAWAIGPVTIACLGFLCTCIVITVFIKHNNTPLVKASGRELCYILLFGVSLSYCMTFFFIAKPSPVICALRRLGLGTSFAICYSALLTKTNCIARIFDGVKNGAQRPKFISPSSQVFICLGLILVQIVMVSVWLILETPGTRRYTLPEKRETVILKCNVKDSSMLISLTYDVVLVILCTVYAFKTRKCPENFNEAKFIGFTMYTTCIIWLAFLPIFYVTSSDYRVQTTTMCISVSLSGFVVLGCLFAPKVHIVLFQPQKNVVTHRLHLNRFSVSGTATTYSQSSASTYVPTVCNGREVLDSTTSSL
Substance-P receptor (Cavia porcellus), sequence (P30547 whole entry): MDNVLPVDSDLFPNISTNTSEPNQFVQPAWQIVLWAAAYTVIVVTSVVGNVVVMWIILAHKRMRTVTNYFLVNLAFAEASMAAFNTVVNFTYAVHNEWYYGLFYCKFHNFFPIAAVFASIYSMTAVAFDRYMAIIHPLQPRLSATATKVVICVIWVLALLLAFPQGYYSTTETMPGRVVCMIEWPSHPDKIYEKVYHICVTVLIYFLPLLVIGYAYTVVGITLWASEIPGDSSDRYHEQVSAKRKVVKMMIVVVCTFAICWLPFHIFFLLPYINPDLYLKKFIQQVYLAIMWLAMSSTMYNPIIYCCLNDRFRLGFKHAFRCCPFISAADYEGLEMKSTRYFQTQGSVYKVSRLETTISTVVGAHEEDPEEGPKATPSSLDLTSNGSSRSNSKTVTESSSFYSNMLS

Row | Change in amplitude response [1] | Change in amplitude response [2] | SP [4] | Change in amplitude response [5] | Change in amplitude response [8] | Change in amplitude response [9] | Change in amplitude response [11] | Change in amplitude response [13] | Structure (SMILES) | other results
1 | – | – | 0% | – | – | -55% | 30% | 7% | CSCC[C@@H](NC(=O)[C@H](CC(C)C)NC(=O)[C@@H](Cc1c[nH]c2ccccc12)NC(=O)[C@H](Cc1c[nH]c2ccccc12)NC(=O)[C@@H](Cc1c[nH]c2ccccc12)NC(=O)[C@H](CCC(N)=O)NC(=O)[C@H](CCC(N)=O)NC(=O)[C@@H]1CCCN1C(=O)[C@H](CCCCN)NC(=O)[C@@H]1CCCN1C(=O)[C@@H](N)CCCN=C(N)N)C(=O)O | Activity [10]: 2 dose ratio; Activity [12]: 10.3 dose ratio; Activity [14]: 3.1 dose ratio; Activity [15]: 16.1 dose ratio
2 | – | – | < 2% | – | – | -49% | -12% | -40% | CSCC[C@@H](NC(=O)[C@H](CC(C)C)NC(=O)[C@@H](Cc1c[nH]c2ccccc12)NC(=O)[C@H](Cc1c[nH]c2ccccc12)NC(=O)[C@@H](Cc1c[nH]c2ccccc12)NC(=O)[C@H](CCC(N)=O)NC(=O)[C@H](CCC(N)=O)NC(=O)[C@@H]1CCCN1C(=O)[C@H](CCCCNC(=O)OCc1ccccc1)NC(=O)[C@@H]1CCCN1C(=O)[C@H](CCCN=C(N)N)NC(=O)OCc1ccccc1)C(=O)O | –
3 | -18% | – | – | -29% | -62% | – | – | – | COC(=O)[C@@H](CCSC)NC(=O)[C@H](CC(C)C)NC(=O)[C@@H](Cc1c[nH]c2ccccc12)NC(=O)[C@H](Cc1c[nH]c2ccccc12)NC(=O)[C@@H](Cc1c[nH]c2ccccc12)NC(=O)[C@H](CCC(N)=O)NC(=O)[C@H](CCC(N)=O)NC(=O)[C@@H]1CCCN1C(=O)[C@H](CCCCNC(=O)OCc1ccccc1)NC(=O)[C@@H]1CCCN1C(=O)[C@@H](N)CCCN=C(N)N | Activity [16]: < 2 dose ratio; Change in amplitude response [17]: 11%; Change in amplitude response [18]: -13%; Activity [19]: < 2 dose ratio

Continued, molecule first:

Row | Structure (SMILES) | Change in amplitude response [1] | Change in amplitude response [2] | SP [4] | Change in amplitude response [5] | Change in amplitude response [8] | Change in amplitude response [9] | Change in amplitude response [11] | Change in amplitude response [13] | other results
4 | COC(=O)[C@H](CCSC)NC(=O)[C@@H](NC(=O)[C@H](NC(=O)[C@H](Cc1ccccc1)NC(=O)[C@H](Cc1ccccc1)NC(=O)[C@H](CCC(N)=O)NC(=O)[C@H](CCC(N)=O)NC(=O)[C@@H]1CCCN1C(=O)[C@H](CCCCNC(=O)OCc1ccccc1)NC(=O)[C@@H]1CCCN1C(=O)[C@H](CCCN=C(N)N)NC(=O)OCc1ccccc1)C(C)C)C(C)C | -36% | -22% | 0% | -30% | – | – | – | – | Activity [3]: < 2 dose ratio; Activity [6]: < 2 dose ratio
5 | COC(=O)[C@@H](CCSC)NC(=O)[C@H](CC(C)C)NC(=O)CNC(=O)[C@H](Cc1ccccc1)NC(=O)[C@H](Cc1ccccc1)NC(=O)[C@@H](NC(=O)[C@H](NC(=O)[C@@H]1CCCN1C(=O)[C@H](CCCCNC(=O)OCc1ccccc1)NC(=O)[C@@H]1CCCN1C(=O)[C@H](CCCN=C(N)N)NC(=O)OCc1ccccc1)C(C)C)C(C)C | -17% | -21% | 0.001% | -13% | 31% | – | – | – | Change in amplitude response [7]: -5%
6 | COC(=O)[C@@H](CCSC)NC(=O)[C@H](CC(C)C)NC(=O)CNC(=O)[C@H](Cc1ccccc1)NC(=O)[C@H](Cc1ccccc1)NC(=O)[C@@H]1CCCN1C(=O)[C@H]1CCCN1C(=O)[C@@H]1CCCN1C(=O)[C@H](CCCCNC(=O)OCc1ccccc1)NC(=O)[C@@H]1CCCN1C(=O)[C@H](CCCN=C(N)N)NC(=O)OCc1ccccc1 | – | – | 0.004% | – | – | – | – | – | Activity [20]: < 2 dose ratio; Activity [21]: < 2 dose ratio
